≈ marks a conversion by molar mass, not a printed value.
What was measured:
Clostridium cadaveris = test: In vitro antibacterial activity against the anaerobic Clostridium cadaveris (Strain UC no.6510); format: functional
Summary of the method: (§1)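 Agar dilution with serial twofold drug dilutions in Schaedler broth mixed into molten Wilkens-Chalgren agar. Plates prereduced 3 h under 85% N2/10% H2/5% CO2. Strains grown 48 h on Schaedler agar, suspended to 0.5 McFarland, and 0.001 mL spotted by replicator. All steps done anaerobically. Incubation 48 h at 37 °C. MIC is the least drug inhibiting growth; a faint film or fewer than three colonies scored negative.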

Clostridium tetani = test: In vitro antibacterial activity against the anaerobic Clostridium tetani(Strain UC no.6521); format: functional
Summary of the method: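 Agar dilution under anaerobic conditions. Serial twofold drug dilutions in Schaedler broth were mixed with molten Wilkins-Chalgren agar. Plates were prereduced 3 h (85% N2, 10% H2, 5% CO2). Strains were grown 48 h on Schaedler agar, suspended to 0.5 McFarland, and 0.001 mL spotted by replicator. Incubation was anaerobic, 37 °C, 48 h.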

Escherichia coli = test: In vitro antibacterial activity against the aerobic Escherichia coli (Strain UC no.45); format: functional
Summary of the method: (§2)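 Broth microdilution in brain/heart infusion broth with twofold drug dilutions. Inoculum was a standardized suspension giving 10⁵ viable cells/mL final. Plates were incubated 20 h at 37 °C. MIC (mcg/mL) = lowest concentration with no visible growth.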

Klebsiella pneumoniae = test: In vitro antibacterial activity against the aerobic Klebsiella pneumoniae (Strain UC no.58); format: functional; summary of the method: as §2
Mus musculus [1] = test: Bioactivity in abscess, in Bacteroides fragilis infected mice following subcutaneous dose of 200 mg/kg after 360 mins of bleeding; format: functional
Summary of the method: (§3)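 On day 7 post-infection, groups of five mice were given a single 200 mg/kg subcutaneous dose and killed at set times. Blood was taken by cardiac puncture and abscesses were excised. Activity was measured by standard microbiological assay.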

Mus musculus [2] = test: Bioactivity in abscess, in Bacteroides fragilis infected mice following subcutaneous dose of 200 mg/kg after 45 mins of bleeding; format: functional; summary of the method: as §3
Mus musculus [3] = test: Bioactivity in abscess, in Bacteroides fragilis infected mice following subcutaneous dose of 200 mg/kg after 60 mins of bleeding; format: functional; summary of the method: as §3
Mus musculus [4] = test: Bioactivity in abscess, in Bacteroides fragilis infected mice following subcutaneous dose of 200 mg/kg after 90 mins of bleeding; format: functional; summary of the method: as §3
Mus musculus [5] = test: Bioactivity in blood, in Bacteroides fragilis infected mice following subcutaneous dose of 200 mg/kg after 45 mins of bleeding; format: functional; summary of the method: as §3
Mus musculus [6] = test: Bioactivity in blood, in Bacteroides fragilis infected mice following subcutaneous dose of 200 mg/kg after 60 mins of bleeding; format: functional; summary of the method: as §3
Mus musculus [7] = test: Bioactivity in blood, in Bacteroides fragilis infected mice following subcutaneous dose of 200 mg/kg after 90 mins of bleeding; format: functional; summary of the method: as §3
Mus musculus [8] = test: Bioactivity in blood, in Bacteroides fragilis infected mice following subcutaneous dose of 200 mg/kg after 120 mins of bleeding; format: functional; summary of the method: as §3
Mus musculus [9] = test: Bioactivity in blood, in Bacteroides fragilis infected mice following subcutaneous dose of 200 mg/kg after 15 mins of bleeding; format: functional; summary of the method: as §3
Mus musculus [10] = test: Bioactivity in blood, in Bacteroides fragilis infected mice following subcutaneous dose of 200 mg/kg after 150 mins of bleeding; format: functional; summary of the method: as §3
Mus musculus [11] = test: Bioactivity in blood, in Bacteroides fragilis infected mice following subcutaneous dose of 200 mg/kg after 30 mins of bleeding; format: functional; summary of the method: as §3
Mus musculus [12] = test: Bioactivity in blood, in Bacteroides fragilis infected mice following subcutaneous dose of 200 mg/kg after 360 mins of bleeding; format: functional; summary of the method: as §3
Mus musculus [13] = test: Bioactivity in abscess, in Bacteroides fragilis infected mice following subcutaneous dose of 200 mg/kg after 120 mins of bleeding; format: functional; summary of the method: as §3
Mus musculus [14] = test: Bioactivity in abscess, in Bacteroides fragilis infected mice following subcutaneous dose of 200 mg/kg after 15 mins of bleeding; format: functional; summary of the method: as §3
Mus musculus [15] = test: Bioactivity in abscess, in Bacteroides fragilis infected mice following subcutaneous dose of 200 mg/kg after 150 mins of bleeding; format: functional; summary of the method: as §3
Mus musculus [16] = test: Bioactivity in abscess, in Bacteroides fragilis infected mice following subcutaneous dose of 200 mg/kg after 30 mins of bleeding; format: functional; summary of the method: as §3
[17] = system: Peptoniphilus asaccharolyticus; test: In vitro antibacterial activity against the anaerobic Peptoccus aerogenes (Strain UC no.6319); format: functional; summary of the method: as §1
Pseudomonas aeruginosa = test: In vitro antibacterial activity against the aerobic Pseudomonas aeruginosa (Strain UC no.95); format: functional; summary of the method: as §2
Proteus vulgaris = test: In vitro antibacterial activity against the aerobic Proteus vulgaris (Strain UC no.93); format: functional; summary of the method: as §2
Cutibacterium acnes = test: In vitro antibacterial activity against the anaerobic Propionibacterium acnes(Strain UC no.6575); format: functional; summary of the method: as §1
[18] = In vitro antibacterial activity against the aerobic Salmonella schottmuelleri (Strain UC no.126); format: functional; summary of the method: as §2
[19] = In vitro antibacterial activity against the aerobic […] (Strain UC no.153); format: functional; summary of the method: as §2
[20] = In vitro antibacterial activity against the aerobic […] (Strain UC no.871); format: functional; summary of the method: as §2
[21] = In vitro antibacterial activity against the aerobic […] III(Strain UC no.3213); format: functional; summary of the method: as §2
Staphylococcus aureus [22] = test: In vitro antibacterial activity against the aerobic Staphylococcus aureus (Strain UC no.571); format: functional; summary of the method: as §2
Staphylococcus aureus [23] = test: In vitro antibacterial activity against the aerobic Staphylococcus aureus (Strain UC no.6675); format: functional; summary of the method: as §2
Staphylococcus aureus [24] = test: In vitro antibacterial activity against the aerobic Staphylococcus aureus (Strain UC no.6686); format: functional; summary of the method: as §2
Staphylococcus aureus [25] = test: In vitro antibacterial activity against the aerobic Staphylococcus aureus (Strain UC no.6688); format: functional; summary of the method: as §2
Staphylococcus aureus [26] = test: In vitro antibacterial activity against the aerobic Staphylococcus aureus (Strain UC no.6689); format: functional; summary of the method: as §2
Staphylococcus aureus [27] = test: In vitro antibacterial activity against the aerobic Staphylococcus aureus (Strain UC no.6691); format: functional; summary of the method: as §2
Staphylococcus aureus [28] = test: In vitro antibacterial activity against the aerobic Staphylococcus aureus (Strain UC no.6692); format: functional; summary of the method: as §2
Staphylococcus aureus [29] = test: In vitro antibacterial activity against the aerobic Staphylococcus aureus (Strain UC no.6693); format: functional; summary of the method: as §2
Staphylococcus aureus [30] = test: In vitro antibacterial activity against the aerobic Staphylococcus aureus (Strain UC no.6694); format: functional; summary of the method: as §2
Staphylococcus aureus [31] = test: In vitro antibacterial activity against the aerobic Staphylococcus aureus (Strain UC no.6695); format: functional; summary of the method: as §2
Staphylococcus aureus [32] = test: In vitro antibacterial activity against the aerobic Staphylococcus aureus (Strain UC no.6696); format: functional; summary of the method: as §2
Staphylococcus aureus [33] = test: In vitro antibacterial activity for minimum inhibition concentration (MIC) required to inhibit growth of Staphylococcus aureus; format: functional
Summary of the method: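 Broth microdilution in brain/heart infusion broth, inoculated with a standardized suspension to a final 10^5 viable cells/mL. Incubation 20 h at 37 °C. MIC read as the lowest concentration preventing visible growth.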

Staphylococcus aureus [34] = test: In vitro antibacterial activity against the aerobic Staphylococcus aureus (Strain UC no.570); format: functional; summary of the method: as §2
Staphylococcus aureus [35] = test: In vitro antibacterial activity against the aerobic Staphylococcus aureus (Strain UC no.746); format: functional; summary of the method: as §2
[36] = In vitro antibacterial activity against the aerobic […] I(Strain UC no.41); format: functional; summary of the method: as §2
Staphylococcus aureus [37] = test: In vitro antibacterial activity against the aerobic Staphylococcus aureus (Strain UC no.76); format: functional; summary of the method: as §2
Streptococcus pyogenes = test: In vitro antibacterial activity against the aerobic Streptococcus pyogenes (Strain UC no.152)

CC[C@@H]1CCN[C@H](C(=O)N[C@@H]([C@H]2O[C@H](SC)[C@H](O)[C@@H](O)[C@H]2O)[C@H](C)Cl)C1 [PIRLIMYCIN]
MIC (Clostridium cadaveris): 0.06 µg/mL (≈ 0.146 µM)
MIC (Clostridium tetani): < 0.03 µg/mL
MIC (Escherichia coli): > 25 µg/mL
MIC (Klebsiella pneumoniae): > 25 µg/mL
A (Mus musculus [1]): 15 ug (g of abscess)-1
A (Mus musculus [2]): 32 ug (g of abscess)-1
A (Mus musculus [3]): 31 ug (g of abscess)-1
A (Mus musculus [4]): 31 ug (g of abscess)-1
B (Mus musculus [5]): 25 ug (g of abscess)-1
B (Mus musculus [6]): 20 ug (g of abscess)-1
B (Mus musculus [7]): 14 ug (g of abscess)-1
B (Mus musculus [8]): 10 ug (g of abscess)-1
B (Mus musculus [9]): 39 ug (g of abscess)-1
B (Mus musculus [10]): 8 ug (g of abscess)-1
B (Mus musculus [11]): 43 ug (g of abscess)-1
B (Mus musculus [12]): 4 ug (g of abscess)-1
A (Mus musculus [13]): 22 ug (g of abscess)-1
A (Mus musculus [14]): 58 ug (g of abscess)-1
A (Mus musculus [15]): 19 ug (g of abscess)-1
A (Mus musculus [16]): 48 ug (g of abscess)-1
MIC [17]: 0.06 µg/mL (≈ 0.146 µM)
MIC (Pseudomonas aeruginosa): > 25 µg/mL
MIC (Proteus vulgaris): > 25 µg/mL
MIC (Cutibacterium acnes): 0.06 µg/mL (≈ 0.146 µM)
MIC [18]: > 25 µg/mL
MIC [19]: 0.05 µg/mL (≈ 0.122 µM)
MIC [20]: < 0.012 µg/mL
MIC [21]: < 0.012 µg/mL
MIC (Staphylococcus aureus [22]): 0.78 µg/mL (≈ 1.9 µM)
MIC (Staphylococcus aureus [23]): 0.39 µg/mL (≈ 0.949 µM)
MIC (Staphylococcus aureus [24]): 0.2 µg/mL (≈ 0.487 µM)
MIC (Staphylococcus aureus [25]): > 25 µg/mL
MIC (Staphylococcus aureus [26]): 0.78 µg/mL (≈ 1.9 µM)
MIC (Staphylococcus aureus [27]): 0.2 µg/mL (≈ 0.487 µM)
MIC (Staphylococcus aureus [28]): > 25 µg/mL
MIC (Staphylococcus aureus [29]): 0.78 µg/mL (≈ 1.9 µM)
MIC (Staphylococcus aureus [30]): > 25 µg/mL
MIC (Staphylococcus aureus [31]): 0.39 µg/mL (≈ 0.949 µM)
MIC (Staphylococcus aureus [32]): 0.39 µg/mL (≈ 0.949 µM)
MIC (Staphylococcus aureus [33]): 0.1 µg/mL (≈ 0.243 µM)
MIC (Staphylococcus aureus [34]): 0.39 µg/mL (≈ 0.949 µM)
MIC (Staphylococcus aureus [35]): 0.05 µg/mL (≈ 0.122 µM)
MIC [36]: < 0.012 µg/mL
MIC (Staphylococcus aureus [37]): 0.1 µg/mL (≈ 0.243 µM)
MIC (Streptococcus pyogenes): < 0.012 µg/mL

Reference: ChEMBL document CHEMBL1122773 (1984)
